Values after ≈ are worked out from the molar mass of the structure shown.
What was measured:
Format in all cases: functional
Candida parapsilosis [1] = assay: Antifungal activity against Candida parapsilosis DSM 11224 after 48 hrs by CLSI broth microdilution method; details: Lodderomyces parapsilosis, DSM 11224, 48 h
Method in brief: (§1)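 Yeast CLSI broth microdilution (M27-A3). Compounds dissolved in DMSO at 100× the top test concentration, then diluted as serial two-fold dilutions in RPMI 1640 to final 0.125–64. Inoculum was 1.0–1.5 × 10^3 cells mL−1, incubated at 35 °C and read for growth at 48 h. MIC is the lowest concentration giving ≥50% growth inhibition versus growth control. Reported as the median of five replicates and as the geometric mean.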

Candida albicans [2] = assay: Antifungal activity against Candida albicans ATCC 3153 after 48 hrs by CLSI broth microdilution method; details: ATCC 3153, 48 h; method in brief: as §1
Candida parapsilosis [3] = assay: Antifungal activity against Candida parapsilosis ATCC 22019 after 48 hrs by CLSI broth microdilution method; details: Lodderomyces parapsilosis, ATCC 22019, 48 h; method in brief: as §1
[4] = test system: Trichophyton mentagrophytes; assay: Antifungal activity against Trichophyton mentagrophytes PMC 6531 after 72 hrs by CLSI broth microdilution method; details: PMC 6531, 72 h
Method in brief: (§2)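 Dermatophytes tested by CLSI broth microdilution for filamentous fungi (M38-A2). Serial two-fold dilutions of DMSO-dissolved compound in RPMI 1640, final 0.125–64. Inoculum was 0.4–5 × 10^4 CFU mL−1, incubated at 35 °C and read at 72 h. MIC80 is the lowest concentration giving ≥80% growth inhibition versus growth control. Median of five replicates, plus geometric mean.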

[5] = test system: Trichophyton mentagrophytes; assay: Antifungal activity against Trichophyton mentagrophytes PMC 6503 after 72 hrs by CLSI broth microdilution method; details: PMC 6503, 72 h; method in brief: as §2
Cryptococcus neoformans [6] = assay: Antifungal activity against Cryptococcus neoformans PMC 2136 after 72 hrs by CLSI broth microdilution method; details: PMC 2136, 72 h
Method in brief: (§3)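 Cryptococcus neoformans tested by CLSI broth microdilution in RPMI 1640, with serial two-fold dilutions from DMSO stocks at 100× the top concentration, final 0.125–64. Inoculum was 1.0–1.5 × 10^3 cells mL−1 at 35 °C, with growth read at 72 h. MIC is the lowest concentration with ≥50% growth inhibition versus control. Median of five replicates, plus geometric mean.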

Nannizzia gypsea [7] = assay: Antifungal activity against Microsporum gypseum DSM 3824 after 72 hrs by CLSI broth microdilution method; details: DSM 3824, 72 h; method in brief: as §2
Candida albicans [8] = assay: Antifungal activity against Candida albicans ATCC 10231 after 48 hrs by CLSI broth microdilution method; details: ATCC 10231, 48 h; method in brief: as §1
Candida tropicalis [9] = assay: Antifungal activity against Candida tropicalis PMC 0910 after 48 hrs by CLSI broth microdilution method; details: PMC 0910, 48 h; method in brief: as §1
Cryptococcus neoformans [10] = assay: Antifungal activity against Cryptococcus neoformans DSM 11959 after 72 hrs by CLSI broth microdilution method; details: DSM 11959, 72 h; method in brief: as §3
Nannizzia gypsea [11] = assay: Antifungal activity against Microsporum gypseum PMC 7303 after 72 hrs by CLSI broth microdilution method; details: PMC 7303, 72 h; method in brief: as §2
Cryptococcus neoformans [12] = assay: Antifungal activity against Cryptococcus neoformans PMC 2115 after 72 hrs by CLSI broth microdilution method; details: PMC 2115, 72 h; method in brief: as §3
Cryptococcus neoformans [13] = assay: Antifungal activity against Cryptococcus neoformans PMC 2107 after 72 hrs by CLSI broth microdilution method; details: PMC 2107, 72 h; method in brief: as §3
Cryptococcus neoformans [14] = assay: Antifungal activity against Cryptococcus neoformans PMC 2111 after 72 hrs by CLSI broth microdilution method; details: PMC 2111, 72 h; method in brief: as §3
Cryptococcus neoformans [15] = assay: Antifungal activity against Cryptococcus neoformans PMC 2103 after 72 hrs by CLSI broth microdilution method; details: PMC 2103, 72 h; method in brief: as §3
Candida tropicalis [16] = assay: Antifungal activity against Candida tropicalis DSM 11953 after 48 hrs by CLSI broth microdilution method; details: DSM 11953, 48 h; method in brief: as §1
Candida albicans [17] = assay: Antifungal activity against Candida albicans ATCC 10261 after 48 hrs by CLSI broth microdilution method; details: ATCC 10261, 48 h; method in brief: as §1
Candida albicans [18] = assay: Antifungal activity against Candida albicans ATCC 90028 after 48 hrs by CLSI broth microdilution method; details: ATCC 90028, 48 h; method in brief: as §1
Candida albicans [19] = assay: Antifungal activity against Candida albicans PMC 1011 after 48 hrs by CLSI broth microdilution method; details: PMC 1011, 48 h; method in brief: as §1
Nakaseomyces glabratus [20] = assay: Antifungal activity against Candida glabrata PMC 0805 after 48 hrs by CLSI broth microdilution method; details: PMC 0805, 48 h; method in brief: as §1
Pichia kudriavzevii [21] = assay: Antifungal activity against Candida krusei DSM 6128 after 48 hrs by CLSI broth microdilution method; details: DSM 6128, 48 h; method in brief: as §1
Nakaseomyces glabratus [22] = assay: Antifungal activity against Candida glabrata PMC 0807 after 48 hrs by CLSI broth microdilution method; details: PMC 0807, 48 h; method in brief: as §1
[23] = test system: Trichophyton mentagrophytes; assay: Antifungal activity against Trichophyton mentagrophytes PMC 6552 after 72 hrs by CLSI broth microdilution method; details: PMC 6552, 72 h; method in brief: as §2
Cryptococcus neoformans [24] = assay: Antifungal activity against Cryptococcus neoformans PMC 2123 after 72 hrs by CLSI broth microdilution method; details: PMC 2123, 72 h; method in brief: as §3
[25] = test system: Trichophyton mentagrophytes; assay: Antifungal activity against Trichophyton mentagrophytes DSM 4870 after 72 hrs by CLSI broth microdilution method; details: DSM 4870, 72 h; method in brief: as §2
[26] = test system: Trichophyton mentagrophytes; assay: Antifungal activity against Trichophyton mentagrophytes PMC 6515 after 72 hrs by CLSI broth microdilution method; details: PMC 6515, 72 h; method in brief: as §2
Candida albicans [27] = assay: Antifungal activity against Candida albicans ATCC 24433 after 48 hrs by CLSI broth microdilution method; details: ATCC 24433, 48 h; method in brief: as §1
Cryptococcus neoformans [28] = assay: Antifungal activity against Cryptococcus neoformans PMC 2102 after 72 hrs by CLSI broth microdilution method; details: PMC 2102, 72 h; method in brief: as §3
Candida albicans [29] = assay: Antifungal activity against Candida albicans ATCC 20891 after 48 hrs by CLSI broth microdilution method; details: ATCC 20891, 48 h; method in brief: as §1
Nannizzia gypsea [30] = assay: Antifungal activity against Microsporum gypseum PMC 7331 after 72 hrs by CLSI broth microdilution method; details: PMC 7331, 72 h; method in brief: as §2
Candida albicans [31] = assay: Antifungal activity against Candida albicans ATCC 76615 after 48 hrs by CLSI broth microdilution method; details: ATCC 76615, 48 h; method in brief: as §1
Pichia kudriavzevii [32] = assay: Antifungal activity against Candida krusei PMC 0613 after 48 hrs by CLSI broth microdilution method; details: PMC 0613, 48 h; method in brief: as §1
[33] = test system: Trichophyton mentagrophytes; assay: Antifungal activity against Trichophyton mentagrophytes PMC 6509 after 72 hrs by CLSI broth microdilution method; details: PMC 6509, 72 h; method in brief: as §2

Row | SMILES | MIC50 (Candida parapsilosis [1]) | MIC50 (Candida albicans [2]) | MIC50 (Candida parapsilosis [3]) | MIC80 [4] | MIC80 [5] | MIC50 (Cryptococcus neoformans [6]) | MIC80 (Nannizzia gypsea [7]) | MIC50 (Candida albicans [8]) | MIC50 (Candida tropicalis [9]) | MIC50 (Cryptococcus neoformans [10]) | MIC80 (Nannizzia gypsea [11]) | MIC50 (Cryptococcus neoformans [12]) | MIC50 (Cryptococcus neoformans [13]) | MIC50 (Cryptococcus neoformans [14]) | MIC50 (Cryptococcus neoformans [15]) | MIC50 (Candida tropicalis [16]) | MIC50 (Candida albicans [17]) | MIC50 (Candida albicans [18]) | MIC50 (Candida albicans [19]) | MIC50 (Nakaseomyces glabratus [20]) | also measured
1 | O=C(Nc1ccc(N2CCN(C(=O)c3ccco3)CC2)cc1)OC(Cn1ccnc1)c1ccc(F)cc1 (stereo unspecified) | 128 µg/mL (≈ 254 µM) | 128 µg/mL (≈ 254 µM) | 128 µg/mL (≈ 254 µM) | 128 µg/mL (≈ 254 µM) | 128 µg/mL (≈ 254 µM) | 16 µg/mL (≈ 31.8 µM) | 128 µg/mL (≈ 254 µM) | 128 µg/mL (≈ 254 µM) | 128 µg/mL (≈ 254 µM) | 16 µg/mL (≈ 31.8 µM) | 64 µg/mL (≈ 127 µM) | 64 µg/mL (≈ 127 µM) | 16 µg/mL (≈ 31.8 µM) | 16 µg/mL (≈ 31.8 µM) | 1 µg/mL (≈ 1.99 µM) | 128 µg/mL (≈ 254 µM) | 32 µg/mL (≈ 63.6 µM) | 128 µg/mL (≈ 254 µM) | 128 µg/mL (≈ 254 µM) | 128 µg/mL (≈ 254 µM) | MIC50 (Pichia kudriavzevii [21]): 128 µg/mL (≈ 254 µM); MIC50 (Nakaseomyces glabratus [22]): 128 µg/mL (≈ 254 µM); MIC80 [23]: 128 µg/mL (≈ 254 µM); MIC50 (Cryptococcus neoformans [24]): 64 µg/mL (≈ 127 µM); MIC80 [25]: 128 µg/mL (≈ 254 µM); MIC80 [26]: 128 µg/mL (≈ 254 µM); MIC50 (Candida albicans [27]): 128 µg/mL (≈ 254 µM); MIC50 (Cryptococcus neoformans [28]): 32 µg/mL (≈ 63.6 µM); MIC50 (Candida albicans [29]): 128 µg/mL (≈ 254 µM); MIC80 (Nannizzia gypsea [30]): 128 µg/mL (≈ 254 µM); MIC50 (Candida albicans [31]): 128 µg/mL (≈ 254 µM); MIC50 (Pichia kudriavzevii [32]): 128 µg/mL (≈ 254 µM); MIC80 [33]: 128 µg/mL (≈ 254 µM)
2 | O=C(OC(Cn1ccnc1)c1ccc(F)cc1)N1CCN(c2ccc([N+](=O)[O-])cc2)CC1 (stereo unspecified) | 4 µg/mL (≈ 9.1 µM) | 16 µg/mL (≈ 36.4 µM) | 16 µg/mL (≈ 36.4 µM) | 64 µg/mL (≈ 146 µM) | 32 µg/mL (≈ 72.8 µM) | 16 µg/mL (≈ 36.4 µM) | 64 µg/mL (≈ 146 µM) | 32 µg/mL (≈ 72.8 µM) | 32 µg/mL (≈ 72.8 µM) | 16 µg/mL (≈ 36.4 µM) | 32 µg/mL (≈ 72.8 µM) | 64 µg/mL (≈ 146 µM) | 16 µg/mL (≈ 36.4 µM) | 16 µg/mL (≈ 36.4 µM) | 8 µg/mL (≈ 18.2 µM) | 128 µg/mL (≈ 291 µM) | 8 µg/mL (≈ 18.2 µM) | 8 µg/mL (≈ 18.2 µM) | 8 µg/mL (≈ 18.2 µM) | 64 µg/mL (≈ 146 µM) | MIC50 (Pichia kudriavzevii [21]): 64 µg/mL (≈ 146 µM); MIC50 (Nakaseomyces glabratus [22]): 64 µg/mL (≈ 146 µM); MIC80 [23]: 32 µg/mL (≈ 72.8 µM); MIC50 (Cryptococcus neoformans [24]): 128 µg/mL (≈ 291 µM); MIC80 [25]: 64 µg/mL (≈ 146 µM); MIC80 [26]: 64 µg/mL (≈ 146 µM); MIC50 (Candida albicans [27]): 32 µg/mL (≈ 72.8 µM); MIC50 (Cryptococcus neoformans [28]): 32 µg/mL (≈ 72.8 µM); MIC50 (Candida albicans [29]): 8 µg/mL (≈ 18.2 µM); MIC80 (Nannizzia gypsea [30]): 32 µg/mL (≈ 72.8 µM); MIC50 (Candida albicans [31]): 128 µg/mL (≈ 291 µM); MIC50 (Pichia kudriavzevii [32]): 16 µg/mL (≈ 36.4 µM); MIC80 [33]: 64 µg/mL (≈ 146 µM)
